Shown are actives, neighbours in structure and some others; about 11% of the full set was active somewhere.
M1 antagonist: M1 muscarinic receptor (rat) antagonism; P08482; CHO-M1 cells, Fluo-4 calcium, ACh EC80 antagonist mode; active compounds read low; AID 628; B-score at 10 µM; actives 3.4% (n = 64,000);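 active = calcium fluorescence response, raw or row-and-column corrected B-score, differing from the plate sample mean either way at a set confidence level, mostly lower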
M1 ag: M1 muscarinic receptor agonism; actives 3% (n = 64,000); AID 626; B-score at 10 µM; CHO-M1 cells, Fluo-4 calcium fluorescence, agonist mode; active compounds read high;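 active = fluorescence rise, raw or as B-score row- and column-corrected plate score, outside the 99.7% band of its plate's samples, either direction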
S1P1 ag pot: activates or potentiates agonism at human S1P1 receptor; P21453; S1P1 CRE-bla cells, forskolin, beta-lactamase FRET, potentiator mode; S1P1 agonist co-added at EC20, 2 nM; 100% = saturating reference agonist, 0% = basal; activation, % at 9.5 µM; actives 0.57% (n = 56,000); AID 449;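 active = activation above a cutoff set at the mean activation of all tested compounds plus 3 SD, cut at about 54% in these data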;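 also: forskolin at 4 µM as EC80 and the EC20 agonist is SEW2871; 100% = SEW2871 at its EC100 plus forskolin at EC80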
D1 allo mod: allosteric modulators of human D1 dopamine receptor; P21728; HEK293 D1, CRE-luciferase, dopamine EC30 potentiation; actives deviate in either direction; actives 5.9% (n = 58,000); B-score at 10 µM;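 active = luminescence count or its row- and column-corrected plate score outside the 99.7% band of the plate's sample wells, on either side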
S1P3 ag: activates the human S1P3 receptor; Q99500; S1P3 NFAT-BLA reporter cells, agonism, FRET ratio; relative to 1 µM S1P, basal subtracted; activation, % at 4.5 µM; actives 0.1% (n = 60,000); AID 373;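 active = activation above the screen-wide mean plus 3 SD, cut at about 4.5% in these data, passing the limit was not always enough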
Target sequence (Q99500 whole entry, looked up): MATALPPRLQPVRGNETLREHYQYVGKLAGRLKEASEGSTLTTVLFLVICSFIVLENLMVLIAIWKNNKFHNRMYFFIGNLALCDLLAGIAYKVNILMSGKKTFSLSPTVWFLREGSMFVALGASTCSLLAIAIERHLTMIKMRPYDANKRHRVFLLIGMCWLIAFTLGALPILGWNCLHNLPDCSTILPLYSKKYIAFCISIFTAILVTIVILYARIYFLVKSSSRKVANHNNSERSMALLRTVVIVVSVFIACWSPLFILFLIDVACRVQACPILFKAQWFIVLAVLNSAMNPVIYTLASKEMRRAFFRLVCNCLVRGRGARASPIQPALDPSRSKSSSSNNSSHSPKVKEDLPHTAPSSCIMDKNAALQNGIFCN
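Assay system: CHO cells stably expressing human S1P3, Gα16 and NFAT-β-lactamase reporter. Timing: overnight plating, 4 h compound 37 °C, 2 h substrate RT. Signal: β-lactamase FRET emission ratio 460/535 nm. Measure: percent activation versus median 1 µM S1P response, basal-subtracted, per plate. Repeats: primary screen single test, confirmation screen in triplicate.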
M1 agonist conf: confirmation of rat M1 muscarinic receptor agonists; shares compounds with M1 ag; fluorescence change (max-min) at 10 µM; actives 19% (n = 1,700); CHO-M1 cells, Fluo-4 calcium fluorescence, agonist mode; actives lie on both sides;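 active = fluorescence change differs from the solvent-only DMSO control mean at a set confidence level in both duplicate runs; inconclusive = differs from solvent-only control mean in just one of two runs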;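 also: an EC20 dose of acetylcholine follows compound addition during the same imaging run; raw fluorescence intensity difference in instrument units with no normalization to controls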
M4 ag counter: counter-screen for M1 agonists: activity at rat M4 receptor. shares compounds with M1 ag. CHO M4/Gqi5 cells, Fluo-4 calcium fluorescence, agonist mode; actives lie on both sides. fluorescence change (max-min) at 10 µM. actives 9% (n = 1,700). AID 1741;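 active = fluorescence change differing from the plate's solvent-only control wells at 99.7% confidence in both duplicates, whether higher or lower; inconclusive = differs from solvent controls in only one of two duplicates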
M1 antag conf: M1 muscarinic receptor (rat) antagonism, confirmed | shares compounds with M1 antagonist | CHO-M1 cells, Fluo-4 calcium, ACh EC80 antagonism; active compounds read low | calcium response (max-min fluorescence) at 10 µM | actives 43% (n = 1,700) | AID 677;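 active = calcium response below the same-plate mean of wells given acetylcholine alone at its 80%-effect dose, minus 3 SD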;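 also: raw fluorescence intensity difference in arbitrary instrument units and not normalized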
mGluR4 antag: selectivity test for M1 antagonists: human mGluR4 receptor | AID 678 | shares compounds with M1 antagonist | fluorescence response (max-min) at 10 µM | CHO-mGluR4 calcium flux, Fluo-4 fluorescence, glutamate EC80; active compounds read low | actives 0.9% (n = 1,700);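 active = fluorescence response below the plate's average for near-maximal glutamate wells, less 3 SD of those wells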;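 also: raw unnormalized fluorescence span taken in the window right after glutamate addition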
D1 PAM confirm: D1 receptor (human) allosteric modulation, confirmed; luminescence at 10 µM; HEK293 D1 CRE-luciferase, dopamine EC30 potentiation; active compounds read high; actives 88% (n = 2,200); AID 642; shares compounds with D1 allo mod;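 active = luminescence in either of two replicates above the same-plate mean plus 3 SD of the low-dose dopamine control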
D1 ag no DA: activates D1 CRE-luciferase signal without dopamine present; luminescence at 10 µM; actives 0.8% (n = 1,900); HEK293 D1 CRE-luciferase, luminescence, no dopamine; active compounds read high; shares compounds with D1 allo mod; in the data active = luminescence above about 3900
Isoprot counter: alters isoproterenol CRE-luciferase response in HEK293 cells | shares compounds with D1 allo mod | HEK293 D1 CRE-luciferase, isoproterenol EC30 counter-screen; active compounds read high | luminescence at 10 µM | actives 63% (n = 2,200);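 active = luminescence in either replicate above plate mean of wells with a partly effective reference agonist dose plus 3 SD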;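 also: isoproterenol raises cAMP through native beta-adrenoceptor Gs so signal bypasses D1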
The depositor's hits bear a star; ? = inconclusive; . = no result given.

SMILES	M1 antagonist	M1 ag	S1P1 ag pot	D1 allo mod	S1P3 ag	M1 agonist conf	M4 ag counter	others
CC1CCCC(C)N1CCNC(=O)CCn1nc(-c2ccccc2)ccc1=O (centres undefined)	-0.48	0.94	13	0.1	0	.	.
O=C(Nc1ncnc2sc3c(c12)CCCCC3)c1ccco1	-10*	37*	-8	5.3*	0	-11	-53	D1 PAM confirm=9540*;D1 ag no DA=1788;Isoprot counter=2888
CCOC(=O)C1CCCN(C2CC(=O)N(c3cccc(C(F)(F)F)c3)C2=O)C1 (centres undefined)	-3.3*	9*	2	.	-1	67*	-38	M1 antag conf=619;mGluR4 antag=238
CCCC(OC(=O)CC1Sc2ccccc2NC1=O)C(=O)NCc1ccco1 (centres undefined)	1.2	2.5*	.	.	.	-19	-31
CCOC(=O)c1[nH]c2ccc(OCC)cc2c1NC(=O)CN1CCN(c2ccccc2)CC1	1.3	-0.22	0	-0.45	0	.	.
O=C(CCN1CCc2ccccc21)c1ccc2c(c1)OCCO2	0.15	-0.94	32	.	-5	.	.
CN(C)S(=O)(=O)c1ccc2c(c1)c(=O)c(C(=O)N1CCOCC1)cn2C	0.88	0.57	-6	0.47	2	.	.
COc1cc(C2C(C#N)=C(N)Oc3cc(N(C)C)ccc32)cc2c1OCO2 (centres undefined)	-0.25	45*	9	7.3*	-2	206*	203*	D1 PAM confirm=15056*;D1 ag no DA=1964;Isoprot counter=4588*
CN(Cc1ccccc1)Cc1nc2c(c(=O)n(C)c(=O)n2C)n1CCc1ccccc1	0.71	0.83	-18	0.39	1	.	.
O=C(COc1ccc(Cl)cc1)N1CCN(c2ncccn2)CC1	0.0038	0.1	-5	0.8	0	.	.
CCCn1c(=S)[nH]c2cc(C(=O)N3CCCC(C(=O)OCC)C3)ccc2c1=O (centres undefined)	-1.8	3.3*	.	-1.6	.	-16	?
COc1cccc(C(c2nnnn2Cc2ccccc2)N2CCN(C(=O)c3ccco3)CC2)c1OC (centres undefined)	-11*	-2.3*	28	0.15	-1	-13	-13	M1 antag conf=514;mGluR4 antag=184
CC(=O)c1sc2nc(-c3cccs3)cc(C(F)(F)F)c2c1N	-1.4	98*	36	5.9*	-1	123*	40	D1 PAM confirm=12244*;D1 ag no DA=1624;Isoprot counter=3268*
COC(=O)c1cc2ccsc2n1Cc1cc(=O)n2ccccc2n1	-7.4*	-1.8*	0	.	0	-16	-47	M1 antag conf=28*;mGluR4 antag=201
CC1(C)CC(=O)C2=C(C1)OC(N)=C(C#N)C21CCN(Cc2ccccc2)CC1	-0.36	6.9*	.	0.46	.	37	-27
Nc1nc(CSc2n[nH]c(-c3ccccc3)n2)nc(Nc2ccccc2)n1	-0.019	2.2*	-12	2.7	-2	-42*	-47
Cn1c(CCNC(=O)c2ccco2)nc2cc(NS(=O)(=O)c3ccc(Cl)cc3)ccc21	0.56	-0.19	10	-0.39	-2	.	.
COc1ccccc1N1CCN(Cc2ccc(OC)c(OC)c2OC)CC1	-6.3*	-2.6*	-23	0.045	-2	-16	-36	M1 antag conf=601;mGluR4 antag=197
